Experimental data reported in ChEMBL document CHEMBL4334455, “Synthesis of Usnic Acid Derivatives and Evaluation of Their Antiproliferative Activity against Cancer Cells” (J Nat Prod, 2019).
Values belong to the compound of their own block, whether it stands above or below them. The source made the active and inactive calls. The calls are words filed in the database; no cut-off is given here.

How the values were obtained:
HeLa [1] = assay: Cell cycle arrest in human HeLa cells assessed as reduction in cell population at G2/M phase at 2.4 to 7.2 uM after 24 hrs by propidium iodide staining based flow cytometric analysis; assay type: functional
MCF7 [2] = assay: Antiproliferative activity against human MCF7 cells assessed as reduction in cell viability after 48 hrs by MTT assay; assay type: functional, cell-based
Outline: (§1)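 Cells seeded at 4 × 10³/well for 24 h runs and for PC-3, or 2 × 10³/well for MCF-7 and HeLa 48 h runs, and attached overnight. Medium replaced with compound-containing medium for 24 or 48 h. MTT (4 mg mL⁻¹) added for the final 3 h, formazan dissolved in DMSO, absorbance read at 570 nm (reference 660 nm). IC₅₀ calculated from at least three independent experiments in duplicate, mean ± SE.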

PC-3 [3] = assay: Antiproliferative activity against human PC3 cells assessed as reduction in cell viability after 24 hrs by MTT assay; assay type: functional, cell-based; details: PC-3, 24 h; outline: as §1
[4] = Cytotoxicity against human HDFa cells assessed as reduction in cell viability after 24 hrs by MTT assay; assay type: cell-based; outline: as §1
MCF7 [5] = assay: Cytostatic activity against human MCF7 cells measured after 24 hrs by MTT assay; assay type: functional, cell-based; outline: as §1
PC-3 [6] = assay: Antiproliferative activity against human PC3 cells assessed as reduction in cell viability after 48 hrs by MTT assay; assay type: functional, cell-based; details: PC-3, 48 h; outline: as §1
HeLa [7] = assay: Antiproliferative activity against human HeLa cells assessed as reduction in cell viability after 48 hrs by MTT assay; assay type: functional, cell-based; outline: as §1
HeLa [8] = assay: Induction of cell cycle arrest in human HeLa cells assessed as accumulation of cells at G0/G1 phase 2.4 to 7.2 uM after 24 hrs by propidium iodide staining based flow cytometric analysis (reference value: 44%); assay type: functional
HeLa [9] = assay: Cell cycle arrest in human HeLa cells assessed as reduction in cell population at S phase at 2.4 to 7.2 uM after 24 hrs by propidium iodide staining based flow cytometric analysis; assay type: functional
PC-3 [10] = assay: Cytostatic activity against human PC3 cells measured after 24 hrs by MTT assay; assay type: functional, cell-based; outline: as §1
HeLa [11] = assay: Cytostatic activity against human HeLa cells measured after 24 hrs by MTT assay; assay type: functional, cell-based; outline: as §1
HeLa [12] = assay: Antiproliferative activity against human HeLa cells assessed as reduction in cell viability after 24 hrs by MTT assay; assay type: functional, cell-based; outline: as §1
[13] = Cytotoxicity against human HDFa cells assessed as reduction in cell viability after 48 hrs by MTT assay; assay type: cell-based; outline: as §1
MCF7 [14] = assay: Antiproliferative activity against human MCF7 cells assessed as reduction in cell viability after 24 hrs by MTT assay; assay type: functional, cell-based; details: for IC50: MCF7, 24 h; outline: as §1
HeLa [15] = assay: Induction of cell cycle arrest in human HeLa cells assessed as accumulation of cells at G0/G1 phase after 24 hrs by propidium iodide staining based flow cytometric analysis; assay type: functional
MCF7 [16] = assay: Induction of cell cycle arrest in human MCF7 cells assessed as accumulation of cells at S phase at 8.7 uM after 24 hrs by Propidium iodide staining based flow cytometric analysis (reference value: 23.75 +/- 1.87%); assay type: functional
MCF7 [17] = assay: Induction of cell cycle arrest in human MCF7 cells assessed as accumulation of cells at G0/G1 phase at 2.9 uM after 24 hrs by Propidium iodide staining based flow cytometric analysis (reference value: 47.8 +/- 0.42%); assay type: functional
MCF7 [18] = assay: Induction of cell cycle arrest in human MCF7 cells assessed as accumulation of cells at G2/M phase at 2.9 uM after 24 hrs by Propidium iodide staining based flow cytometric analysis (reference value: 27 +/- 2.97%); assay type: functional
MCF7 [19] = assay: Induction of cell cycle arrest in human MCF7 cells assessed as accumulation of cells at G0/G1 phase at 8.7 uM after 24 hrs by Propidium iodide staining based flow cytometric analysis (reference value: 47.8 +/- 0.42%); assay type: functional
MCF7 [20] = assay: Induction of cell cycle arrest in human MCF7 cells assessed as accumulation of cells at S phase at 2.9 uM after 24 hrs by Propidium iodide staining based flow cytometric analysis (reference value: 23.75 +/- 1.87%); assay type: functional
MCF7 [21] = assay: Induction of cell cycle arrest in human MCF7 cells assessed as accumulation of cells at G2/M phase at 8.7 uM after 24 hrs by Propidium iodide staining based flow cytometric analysis (reference value: 27 +/- 2.97%); assay type: functional
HeLa [22] = assay: Cell cycle arrest in human HeLa cells assessed as accumulation of cells at S phase at 8.7 uM after 24 hrs by propidium iodide staining based flow cytometric analysis; assay type: functional
HeLa [23] = assay: Cell cycle arrest in human HeLa cells assessed as accumulation of cells at G2/M phase at 8.7 uM after 24 hrs by propidium iodide staining based flow cytometric analysis; assay type: functional

- IC50 (MCF7 [2]; Homo sapiens, MCF7, 48 h): > 10 µM
- IC50 (PC-3 [3]): > 10 µM
- IC50 (PC-3 [6]): > 10 µM
- IC50 (HeLa [7]; Homo sapiens, HeLa, 48 h): 1.2 µM
- IC50 (HeLa [12]): 2.7 µM
- IC50 (MCF7 [14]): > 10 µM
SMILES: CC(=O)c1c(O)c(C)c(O)c2c1OC1=Cc3c(c(C)nn3C)C(=O)[C@]12C
- Activity (HeLa [1]): Active
- IC50 [4]: > 10 µM
- Activity (MCF7 [5]): inactive
- Activity (HeLa [8]): 51 - 65%
- Activity (HeLa [9]): Active
- Activity (PC-3 [10]): inactive
- Activity (HeLa [11]): inactive
- IC50 [13]: > 10 µM

SMILES: CC(=O)c1c(O)c(C)c(O)c2c1OC1=Cc3c(c(C)nn3-c3ccc(C)cc3)C(=O)[C@]12C
- inhibition (MCF7 [2]): inactive
- inhibition (MCF7 [14]): inactive

SMILES: CC(=O)c1c(O)c(C)c(O)c2c1OC1=Cc3c(c(C)nn3-c3ccc(Cl)c(Cl)c3)C(=O)[C@]12C
- inhibition (MCF7 [2]): inactive
- inhibition (MCF7 [14]): inactive

SMILES: CC(=O)c1c(O)c(C)c(O)c2c1OC1=Cc3c(c(C)nn3-c3ccc(F)cc3)C(=O)[C@]12C
- inhibition (MCF7 [2]): inactive
- inhibition (MCF7 [14]): inactive

SMILES: CC(=O)c1c(O)c(C)c(O)c2c1OC1=Cc3c(c(C)nn3-c3ccccc3)C(=O)[C@]12C
- inhibition (MCF7 [2]): inactive
- inhibition (MCF7 [14]): inactive

SMILES: COc1ccc(-n2nc(C)c3c2C=C2Oc4c(C(C)=O)c(O)c(C)c(O)c4[C@]2(C)C3=O)cc1
- inhibition (MCF7 [2]): inactive
- inhibition (MCF7 [14]): inactive

- IC50 (MCF7 [2]; Homo sapiens, MCF7, 48 h): > 10 µM
- IC50 (PC-3 [3]): > 10 µM
- IC50 (PC-3 [6]): > 10 µM
- IC50 (HeLa [7]; Homo sapiens, HeLa, 48 h): 1.1 µM
- IC50 (HeLa [12]): 2.7 µM
- IC50 (MCF7 [14]): > 10 µM
SMILES: CC(=O)c1c(O)c(C)c(O)c2c1OC1=Cc3c(c(C)nn3C)C(=O)C12C (racemic)
- Activity (HeLa [1]): Active
- Activity (HeLa [15]): Dose-dependent effect
- IC50 [4]: > 10 µM
- Activity (MCF7 [5]): inactive
- Activity (HeLa [8]): 51 - 65%
- Activity (HeLa [9]): Active
- Activity (PC-3 [10]): inactive
- Activity (HeLa [11]): inactive
- IC50 [13]: > 10 µM

SMILES: CC(=O)c1c(O)c(C)c(O)c2c1OC1=Cc3c(c(C)nn3-c3ccc(C)cc3)C(=O)C12C (racemic)
- inhibition (MCF7 [2]): inactive
- inhibition (MCF7 [14]): inactive

SMILES: CC(=O)c1c(O)c(C)c(O)c2c1OC1=Cc3c(c(C)nn3-c3ccc(Cl)c(Cl)c3)C(=O)C12C (racemic)
- inhibition (MCF7 [2]): inactive
- inhibition (MCF7 [14]): inactive

SMILES: CC(=O)c1c(O)c(C)c(O)c2c1OC1=Cc3c(c(C)nn3-c3ccc(F)cc3)C(=O)C12C (racemic)
- inhibition (MCF7 [2]): inactive
- inhibition (MCF7 [14]): inactive

SMILES: CC(=O)c1c(O)c(C)c(O)c2c1OC1=Cc3c(c(C)nn3-c3ccccc3)C(=O)C12C (racemic)
- inhibition (MCF7 [2]): inactive
- inhibition (MCF7 [14]): inactive

SMILES: COc1ccc(-n2nc(C)c3c2C=C2Oc4c(C(C)=O)c(O)c(C)c(O)c4C2(C)C3=O)cc1 (racemic)
- inhibition (MCF7 [2]): inactive
- inhibition (MCF7 [14]): inactive

SMILES: CC(=O)c1c(O)c(C)c(O)c2c1OC1=CC(=O)C(C(C)=O)C(=O)C12C (stereo in doubt; (+)-1) [listing 1 of 2 here]
- Activity (MCF7 [16]): 22.4%
- IC50 (MCF7 [2]; mcf7): 10 to 75.7 µM
- Activity (MCF7 [17]): 46%
- IC50 (HeLa [7]; hela): 10 to 23.7 µM
- Activity (MCF7 [18]): 28.8%
- Activity (MCF7 [19]): 50.6%
- Activity (MCF7 [20]): 23%
- Activity (MCF7 [21]): 24.8%

SMILES: CC(=O)c1c(O)c(C)c(O)c2c1OC1=CC(=O)C(C(C)=O)C(=O)C12C (stereo in doubt; (+)-1) [listing 2 of 2 here]
- Activity (HeLa [22]): Active
- Activity (HeLa [23]): Active

SMILES: CC(=O)c1c(O)c(C)c(O)c2c1OC1=CC(=O)C(C(C)=O)C(=O)C12C (stereo in doubt; (-)-1) [listing 1 of 2 here]
- Activity (MCF7 [16]): 20.6%
- IC50 (MCF7 [2]; Homo sapiens, MCF7, 48 h): > 10 µM
- IC50 (PC-3 [3]): > 10 µM
- Activity (MCF7 [17]): 46.95%
- IC50 [4]: > 10 µM
- IC50 (PC-3 [6]): > 10 µM
- IC50 (HeLa [7]; Homo sapiens, HeLa, 48 h): > 10 µM
- Activity (MCF7 [18]): 28.25%
- Activity (MCF7 [19]): 52.35%
- IC50 (HeLa [12]): > 10 µM
- Activity (MCF7 [20]): 22.9%
- IC50 [13]: > 10 µM
- IC50 (MCF7 [14]): > 10 µM
- Activity (MCF7 [21]): 24.95%

SMILES: CC(=O)c1c(O)c(C)c(O)c2c1OC1=CC(=O)C(C(C)=O)C(=O)C12C (stereo in doubt; (-)-1) [listing 2 of 2 here]
- Activity (HeLa [22]): Active
- Activity (HeLa [23]): Active
